Compound activity: PubChem BioAssay, Broad Institute
Glyco luc inh = increase of ERlucT glycosylation luciferase signal, primary screen, N-linked glycosylation inhibitor project, D54 ERlucT cells, luminescence, set 2; D54 ERlucT glycosylation luciferase reporter, 24 h; percent of 100 nM tunicamycin response; reporter increase, % at 12.5 µM; 360,000 tested, 0.23% active; AID 588692, 2011;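 active = mean luciferase reporter signal, scaled so untreated is 0 and the glycosylation-blocking control 100, at or above a set limit in every replicate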;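 note: luciferase carries N-glycosylation sites so blocking glycosylation raises the light; 0% = median of neutral control wells and 100% = median of 100 nM tunicamycin wells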
EWS-Fli inh = EWS/Fli-driven NR0B1 reporter inhibitors, primary screen, A673 cells, NR0B1 luciferase, luminescence, MLPCN library; 350,000 tested, 0.67% active; AID 651661, 2012; inhibition, % at 12.6 µM; viability-normalised;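 active = mean inhibition of at least 50% after viability correction, with every replicate also passing that limit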;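 note: firefly luciferase signal divided by Alamar Blue viability fluorescence both relative to DMSO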
Env fusion inh = inhibitors of HIV-1 Env-driven cell-cell fusion, primary screen, HeLa-JRFL effector, CEM21 target cells, luciferase. inhibition, % at 12.3 µM. 360,000 tested, 1.1% active. AID 651610, 2012;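 active = mean replicate inhibition score of at least 50 and every replicate individually at or above 50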;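 note: 0% = plate neutral controls and 100% = maraviroc near 300 nM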
PAX8 reporter = inhibitors of PAX8-driven TPO luciferase reporter, primary screen, RMG-I cells, single concentration | 360,000 tested, 1.2% active | inhibition, % at 12.6 µM | SteadyGlo, 24 h;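 active = mean replicate inhibition at least 60% with every replicate also reaching 60%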;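 note: luciferase light reporting Pax8 driven TPO promoter activity; plate controls were median of neutral control wells for no effect and mitoxantrone controls for full effect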
AF4-AF9 inh = inhibitors of AF4 peptide binding to AF9, primary screen, biochemical, AlphaScreen, biotin-AF4 peptide, FLAG-AF9, single point | Protein AF-9 (Homo sapiens), P42568 | inhibition, % at 10 µM | 350,000 tested, 0.47% active;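 active = every replicate reaching a set inhibition limit, whatever the replicate mean, cut at about 25% in these data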;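 note: 0% = plate neutral control median and 100% = total signal loss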
Target sequence (P42568 whole entry, looked up): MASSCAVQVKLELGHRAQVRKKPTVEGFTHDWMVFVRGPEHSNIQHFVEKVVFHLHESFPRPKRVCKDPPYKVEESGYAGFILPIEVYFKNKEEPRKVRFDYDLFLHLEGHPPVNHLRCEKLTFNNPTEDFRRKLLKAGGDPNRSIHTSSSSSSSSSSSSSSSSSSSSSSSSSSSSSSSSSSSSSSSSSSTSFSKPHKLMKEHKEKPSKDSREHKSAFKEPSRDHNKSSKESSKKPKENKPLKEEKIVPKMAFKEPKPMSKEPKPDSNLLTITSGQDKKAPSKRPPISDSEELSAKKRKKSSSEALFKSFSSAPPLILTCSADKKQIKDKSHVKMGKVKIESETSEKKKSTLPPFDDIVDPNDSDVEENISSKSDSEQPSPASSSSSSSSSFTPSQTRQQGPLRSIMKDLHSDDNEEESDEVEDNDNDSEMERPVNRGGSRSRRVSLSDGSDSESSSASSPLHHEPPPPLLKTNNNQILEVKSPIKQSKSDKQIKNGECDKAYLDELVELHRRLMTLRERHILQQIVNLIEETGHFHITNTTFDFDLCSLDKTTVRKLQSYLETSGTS
FN deposit inh = inhibitors of fibronectin matrix deposition, primary screen, AH1F cells, Alexa488-fibronectin fluorescence, plate reader | AH1F fibroblasts, overnight | inhibition, % at 12.6 µM | 350,000 tested, 0.086% active;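 active = mean inhibition across replicates of 30% or more, regardless of how many single replicates reach that level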;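 note: positive control wells lacked labelled fibronectin entirely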
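Material: AH1F fibroblasts assembling fluorescent fibronectin matrix; amount: 10000 AH1F cells/well; medium: DMEM, 2% serum; reagent: Alexa488-fibronectin, 24 nM final in well; dosing: single compound dose, delivered by pin transfer; incubation: 1 h adhesion, overnight exposure; detection: fluorescence after three HBSS washes, excitation 485 nm, emission 525 nm; measure: fibronectin deposition inhibition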
* = called active by the depositor; i = inactive; u = inconclusive; x = not tested or not shown; + = active, no number; [ ] = dose if it differs, or a comment. Only some compounds are listed: those with a hit (about 2.5% of all), similar ones and a draw of the others.

SMILES	Glyco luc inh	EWS-Fli inh	Env fusion inh	PAX8 reporter	AF4-AF9 inh	FN deposit inh
CC(C)NC(=O)N[C@H]1C[C@@H]2O[C@@H](CO)CC[C@@H]2O[C@@H]1CCc1ccc(-c2ccccc2F)cc1	x	5	x	-3	33*	x
Cc1cccc(S(=O)(=O)N2CC[C@@H]3[C@H]2c2cc(-c4ccccc4F)ccc2N(C)[C@H]3CO)c1	x	-7	x	14	0	15
CCCN(CCC)C(=O)c1cc2c(=O)n3cccc(C)c3nc2s1	-2	8	58*	-2	3	-1
COc1ccccc1CNC(=O)c1cc(-c2ccccc2C)n(CC2CC(c3cccc([N+](=O)[O-])c3)=NO2)n1 (stereo not drawn)	-6	27	60*	11	2	5
COc1cccc(-c2cnc3c(NC=O)cc(-c4ccc(OC)cc4OC)cn23)c1	10	32	-124	99*	-5	5
CC(C)(C)n1nnnc1C(c1cccs1)N1CCCC2(CCCCC2)C1 (stereo not drawn)	-12	8	x	x	3	x
CCOC(=O)c1c(SC)n(-c2ccccc2)c(=S)n(-c2ccccc2)c1=O	2	19	11	4	-1	4
O=C1CC(c2ccc(Cl)cc2)Oc2ccc(Cl)cc21 (stereo not drawn)	4	-24	-68	2	8	5
CC(=O)OC1CCC2C3CCC4OC(=O)CCC4C3CCC12C (stereo not drawn)	0	2	-8	5	1	0
CCCC(=O)Nc1ccc2c(c1)C(=O)N(C)[C@@H]1CC[C@H](CC(=O)NCCc3ccncc3)O[C@H]1CO2	x	-10	-18[16.7 µM]	-3	1	12
C#CCn1c(S(=O)(=O)Cc2ccc(C)cc2)nc(-c2ccccc2)c1-c1ccccc1	-12	x	146*	17	x	x
CC(CCc1ccco1)NC(=O)CCc1nnc2ccc(NCc3ccccc3Cl)nn12 (stereo not drawn)	0	3	77*	18	0	-3
CC(C)NC(=O)C1(C)CN(S(C)(=O)=O)CC(=O)N1CCc1ccccc1F (stereo not drawn)	x	-8	-12	2	x	5
Cn1cnc(CCNC(=O)C[C@H]2CC[C@@H]3[C@H](COC[C@H](O)CN3C(=O)Nc3ccc(F)cc3)O2)c1	x	1	x	-10	-1	-7
CCOC(=O)Nc1ccc2c(c1)N(C(=O)CCN1CCOCC1)c1ccccc1S2=O (stereo not drawn)	-10	x	27	106*	x	8
O=C(C[C@H]1CC[C@@H]2[C@H](COC[C@@H](O)CN2Cc2cc(F)ccc2F)O1)NCc1ccc(Cl)cc1	x	-1	0[16.7 µM]	-5	-20	2
COc1cc(Nc2ncc3c(n2)CCN(C(=O)Nc2ccc(C(C)C)cc2)C3)cc(OC)c1OC	-13	1	u	65*	6	9
Cc1cc(Cl)c(S(=O)(=O)N2CCCC2)cc1OCC(=O)NC1CCCCC1	-7	x	78*	4	x	-1
Nc1nc(Sc2ccc(C(F)(F)F)cc2[N+](=O)[O-])n[nH]1	0	x	-12	23	x	2
COc1cc2c(c(OC)c1OC)-c1ccc(SC)c(=O)cc1C(NC=O)CC2 (stereo not drawn)	1	62*	-170	100*	-8	-28
CC1(Cc2c(Cl)cccc2Cl)C(=O)Nc2cc(-c3ccccc3Cl)ccc21 (stereo not drawn)	-1	4	5	-5	-4	-10
C/C=C/c1ccc2c(c1)O[C@@H](CN(C)C(=O)Nc1ccc(C(F)(F)F)cc1)[C@@H](C)CN([C@@H](C)CO)S2(=O)=O	x	5	1[16.7 µM]	x	4	2
COc1ccccc1C#Cc1ccc([C@H]2[C@@H](C#N)N(C(=O)C3CCCCC3)[C@H]2CO)cc1	x	63*	10[16.7 µM]	73*	5	16
CN(C)c1cccc(N(C)C)c1CNC(=O)NC(=O)c1c(F)cccc1F	-5	-2	-19	11	-2	x
CO[C@@H]1CN(C)C(=O)c2ccc(NC(=O)C3CC3)cc2OC[C@@H](C)N(C(=O)c2cnccn2)C[C@@H]1C	x	-4	x	x	-2	-2
SMILES	Glyco luc inh	EWS-Fli inh	Env fusion inh	PAX8 reporter	AF4-AF9 inh	FN deposit inh
Cc1cccc(NC(=O)CSCC(=O)Nc2cc(C(F)(F)F)ccc2N2CCOCC2)c1	1	1	69*	2	-2	-4
COc1ccc2c3c(n(C)c2c1)[C@@H](CO)N(Cc1ccc(F)cc1)CC31CN(CC2CCOCC2)C1	x	27	x	x	17	x
O=C1C=CC(=O)N1Cc1ccccc1	-3	-12	8	-13	48*	-10
O=C1c2ccccc2NC(c2ccc(-c3cccc([N+](=O)[O-])c3)o2)N1O (stereo not drawn)	1	-14	58*	-11	18	14
Cc1ccccc1-c1cccc([C@@H]2C[C@H]3[C@H](CON3C)CN2Cc2ccccc2)c1	-3	7	35	-17	5	+
CC(C)CNC(=O)c1coc(=O)c(Br)c1	20	x	i	x	x	+
Cc1ccc(-c2ccc(=O)[nH]n2)cc1	3	x	56*	x	x	-2
COc1ccc(CCN=C(N)C(C)c2ccccc2)cc1OC (stereo not drawn)	3	-3	23	13	-2	-5
C[C@H]1CN([C@@H](C)CO)C(=O)c2cc(-c3cccnc3)cnc2O[C@H]1CN(C)C(=O)Nc1ccc(C(F)(F)F)cc1	x	-10	-11[16.7 µM]	x	1	6
CC(C)CC#Cc1ccc2c(c1)O[C@H](CN(C)C(=O)Cc1ccccc1)[C@@H](C)CN([C@@H](C)CO)S2(=O)=O	x	28	31[16.7 µM]	x	-1	2
CC(=O)N(C)C[C@H]1Oc2cc(C3=CCCCC3)ccc2S(=O)(=O)N([C@H](C)CO)C[C@@H]1C	x	-8	7[16.7 µM]	x	x	x
O=C(N/N=C/c1cccs1)c1cncc(Br)c1	-1	-5	-1	-7	-6	-17
